# Experimental data collected from several papers.
# Protocols differ between the studies behind these lines.
# Read-out: cell growth or viability
SMILES,cell line,test,conditions,endpoint,value
Clc1ccccc1-c1ccc(CNCC2(N3CCCC3)COC2)o1,T98G,,"30 µM, 48 h",viability,94.9%
COc1ccc(Oc2ccc(-c3c(C)[nH]c(C)c(Cl)c3=O)cc2)cc1,HEK293,,,IC50,> 10 µM
COc1ccc(-c2ccc(-c3ccc(C(=N)N)nc3)s2)cc1Cl,SF-539,SRB,,GI50,1.74 µM
CCCc1n(Cc2ccc3ccccc3n2)cc[n+]1Cc1ccc2ccccc2c1,NCI-H322M,SRB,,TGI,15 µM
O=C(c1cc(-c2ccccc2O)on1)N1CCN(C(c2ccccc2)c2ccccc2)CC1,HEK293,,,IC50,> 10 µM
COc1cccc(Oc2ccccc2NC(=O)CNC(=O)c2cccc3ccccc23)c1,SK-MEL-28,SRB,48 h,GI50,4.37 µM
Cc1[nH]c(C)c(C(F)(F)F)c(=O)c1-c1ccc(Oc2ccc(OC(F)(F)F)cc2)cc1,HEK293,,,IC50,> 10 µM
Cc1cccc2cc(CNCC3(N4CCCC4)COC3)cnc12,GBM6,,"30 µM, 48 h",viability,104%
Cc1[nH]cc(Br)c(=O)c1-c1ccc(Oc2ccccc2)cc1,HEK293,,,IC50,> 10 µM
COc1c(OCCCN2CCOCC2)ccc2c1N=C(NC(=O)c1sc(C)nc1C)N1CCN=C21,KPL4,,,EC50,0.086 µM
CCC(=O)Nc1cc(Nc2nc(N3CCc4sccc4C3)c3cccnc3n2)c(OC)cc1N1CCOCC1,NCI-H1975,MTT,,IC50,1.9 µM
COc1cc(-c2ccc(-c3ccc(C(=N)N)nc3)s2)cc(OC)c1OC,SK-MEL-28,SRB,,GI50,1.62 µM
c1cc2c(cc1CNCC1(N3CCCC3)COC1)OCCO2,GBM6,,"30 µM, 48 h",viability,101%
CCC(=O)Nc1cc(Nc2nc(N3CCOCC3)c3sccc3n2)c(OC)cc1N(C)CCN(C)C,NCI-H1975,MTT,,IC50,> 50 µM
Cc1cc(=O)c(-c2ccc(Oc3ccc(Cl)cc3Cl)cc2)c(C)[nH]1,HEK293,,,IC50,> 10 µM
C=CC(=O)Nc1cc(Nc2nc(N3CCc4sccc4C3)c3cccnc3n2)c(OC)cc1N1CCN(CC)CC1,NCI-H1975,MTT,,IC50,1.36 µM
c1ccc(-c2ccc(CNCC3(N4CCCC4)COC3)o2)cc1,GBM6,,"30 µM, 48 h",viability,80.5%
C=CC(=O)Nc1cc(Nc2nc(N3CCc4sccc4C3)c3cccnc3n2)c(OC)cc1N(C)CCN(C)C,NCI-H1975,MTT,,IC50,0.596 µM
O=C(Nc1cccc(-c2cccc(-c3nc4ccccc4[nH]3)c2)c1)NC1CC1c1ccccc1 (stereo not drawn),HEK293,,,IC50,> 10 µM
c1ccc(-c2ccc(CNCC3(N4CCCC4)COC3)s2)cc1,T98G,,"30 µM, 48 h",viability,69%
C=CC(=O)N1CCC[C@@H](n2nc(-c3ccc(Oc4ccccc4)cc3)c3c(N)ncnc32)C1,KARPAS-422,ATP luminescence,72 h,GI50,21.6 µM
